Measurements published in ChEMBL document CHEMBL1131153, “Metabolites of the angiotensin II antagonist tasosartan: the importance of a second acidic group” (J Med Chem, 1998).

Tests used:
[1] = biological target: T1, Angiotensin II receptor (AT-1) type-1 (Rattus norvegicus, UniProt P29089+P25095); experiment: Compound was evaluated for the in vitro inhibition of specific binding of [125I]-A II to Angiotensin II receptor, type 1 from rat adrenal membranes.; type: cell membranes, Membrane
T1 sequence (P29089 whole entry): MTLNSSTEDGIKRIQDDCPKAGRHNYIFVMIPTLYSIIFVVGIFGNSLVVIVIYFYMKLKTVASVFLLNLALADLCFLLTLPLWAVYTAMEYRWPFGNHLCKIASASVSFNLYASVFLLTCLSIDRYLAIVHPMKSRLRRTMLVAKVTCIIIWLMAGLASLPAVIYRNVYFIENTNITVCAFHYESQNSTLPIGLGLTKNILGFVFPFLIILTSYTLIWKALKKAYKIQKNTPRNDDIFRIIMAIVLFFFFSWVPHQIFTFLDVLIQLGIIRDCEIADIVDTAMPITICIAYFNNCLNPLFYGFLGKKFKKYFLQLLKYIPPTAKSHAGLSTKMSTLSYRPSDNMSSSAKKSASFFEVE
T1 sequence (P25095 whole entry): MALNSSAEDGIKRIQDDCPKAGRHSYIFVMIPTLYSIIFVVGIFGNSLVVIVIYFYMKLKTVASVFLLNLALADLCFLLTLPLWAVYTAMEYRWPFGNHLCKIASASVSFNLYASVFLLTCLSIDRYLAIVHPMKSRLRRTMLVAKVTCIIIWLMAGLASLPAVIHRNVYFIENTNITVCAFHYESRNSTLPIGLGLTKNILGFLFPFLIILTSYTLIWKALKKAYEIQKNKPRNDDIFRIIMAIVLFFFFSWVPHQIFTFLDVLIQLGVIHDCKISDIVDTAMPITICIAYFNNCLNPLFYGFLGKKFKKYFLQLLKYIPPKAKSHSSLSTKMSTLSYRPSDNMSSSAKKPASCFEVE

[2] = test system: Rattus norvegicus; experiment: Compound was evaluated for maximum decrease in mean arterial pressure after an intragastric dose of 3.0 mg/kg in rats; type: functional, Artery
Method in brief: (§1)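 Goldblatt 2K-1C model: Sprague-Dawley rats (150 g) under pentobarbital (50 mg/kg ip) had the left renal artery clipped with a silver wire (0.2 mm internal diameter). Hypertension developed over 4–7 weeks, then the right carotid was cannulated under pentobarbital and saline infused at 5 µL/min. Dosing by gastric gavage in 0.5% methyl cellulose, 5 mL/kg. MAP recorded for 24 h; maximum fall reported, mean ± SE, 6–12 rats/group.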

[3] = test system: Rattus norvegicus; experiment: Compound was evaluated for maximum decrease in mean arterial pressure after an intravenous dose of 3.0 mg/kg in rats; type: functional, Artery
Method in brief: (§2)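 Renal hypertension produced in 150 g Sprague-Dawley rats by clipping the left renal artery (silver wire, 0.2 mm ID), used after 4–7 weeks. Right carotid cannulated under pentobarbital (50 mg/kg ip) with saline infusion at 5 µL/min. Intravenous dosing, then MAP and heart rate monitored over 24 h. Maximum MAP decrease reported as mean ± SE versus vehicle-treated rats.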

[4] = test system: Rattus norvegicus; experiment: Compound was evaluated for maximum decrease in mean arterial pressure after an intragastric dose of 30.0 mg/kg in rats; type: functional, Artery; method in brief: as §1
[5] = test system: Rattus norvegicus; experiment: Compound was evaluated for maximum decrease in mean arterial pressure after an intravenous dose of 1.0 mg/kg in rats; type: functional, Artery; method in brief: as §2
[6] = test system: Rattus norvegicus; experiment: Compound was evaluated for maximum decrease in mean arterial pressure after an intragastric dose of 1.0 mg/kg in rats; type: functional, Artery; method in brief: as §1
[7] = test system: Rattus norvegicus; experiment: Compound was evaluated for maximum decrease in mean arterial pressure after an intragastric dose of 0.1 mg/kg in rats; type: functional, Artery; method in brief: as §1
[8] = test system: Rattus norvegicus; experiment: Compound was evaluated for maximum decrease in mean arterial pressure after an intravenous dose of 0.1 mg/kg in rats; type: functional, Artery; method in brief: as §2
[9] = test system: Rattus norvegicus; experiment: Compound was evaluated for maximum decrease in mean arterial pressure after an intragastric dose of 0.3 mg/kg in rats; type: functional, Artery; method in brief: as §1
[10] = test system: Rattus norvegicus; experiment: Compound was evaluated for maximum decrease in mean arterial pressure after an intragastric dose of 10.0 mg/kg in rats; type: functional, Artery; method in brief: as §1
[11] = test system: Rattus norvegicus; experiment: Compound was evaluated for maximum decrease in mean arterial pressure after an intravenous dose of 0.10 mg/kg in rats; type: functional, Artery; conditions: dose 0.1 mg/kg; method in brief: as §2
[12] = test system: Rattus norvegicus; experiment: Compound was evaluated for maximum decrease in mean arterial pressure after an intravenous dose of 0.03 mg/kg in rats; type: functional, Artery; method in brief: as §2
[13] = test system: Rattus norvegicus; experiment: Compound was evaluated for maximum decrease in mean arterial pressure after an intravenous dose of 10.0 mg/kg in rats; type: functional, Artery; method in brief: as §2
[14] = biological target: Angiotensin II receptor (AT-1) type-1 (Rattus norvegicus) (UniProt P29089+P25095); experiment: Compound was evaluated for the in vitro inhibition of specific binding of [125I]-A II to Angiotensin II receptor, type 1 in rat liver membrane at 100 nM.

Structure (SMILES) | IC50 [1] [pM] | MAP [2] [mmHg] | MAP [3] [mmHg] | MAP [5] [mmHg] | MAP [6] [mmHg] | MAP [10] [mmHg] | other results
Cc1nc(C)c2ccc(=O)n(Cc3ccc(-c4ccccc4-c4nn[nH]n4)cc3)c2n1 | 6500 | – | – | – | – | – | –
Cc1nc(C)c2c(n1)N(Cc1ccc(-c3ccccc3-c3nnn[nH]3)cc1)C(=O)CC2 [TASOSARTAN] | 1200 | 76 | 54 | 53 | 71 | 81 | MAP [4]: 80 mmHg; MAP [7]: 6 mmHg; MAP [8]: 37 mmHg; MAP [9]: 45 mmHg
Cc1nc(CO)nc2c1c(O)cc(=O)n2Cc1ccc(-c2ccccc2-c2nn[nH]n2)cc1 | 410 | – | – | – | – | – | –
Cc1nc(C)c2c(O)cc(=O)n(Cc3ccc(-c4ccccc4-c4nn[nH]n4)cc3)c2n1 [ENOLTASOSARTAN] | 170 | 39 | – | – | – | 66 | MAP [11]: 67 mmHg; MAP [12]: 34 mmHg
Cc1nc(C)c2c(n1)N(Cc1ccc(-c3ccccc3-c3nn[nH]n3)cc1)C(=O)CC2O (centres undefined) | – | 54 | 47 | 51 | 55 | 71 | MAP [13]: 41 mmHg
Cc1nc(C)c2c(n1)N(Cc1ccc(-c3ccccc3-c3nnn(C4OC(C(=O)O)C(O)C(O)C4O)n3)cc1)C(=O)CC2 (centres undefined) | – | – | – | – | – | – | inhibition [14]: 3.5%
